Experimental data published in PubChem BioAssay.
Values without a mark were called inactive. Results filed as inconclusive are left out. Active and inactive are the calls of the source.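 The calls were made as follows, unless noted: active = inhibition over a set limit, the all-compound mean plus 3 SD, in both replicate runs; inconclusive = over that limit in just one replicate run; inactive = at or under that limit in both runs.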

Tests used:
[1] = S. cerevisiae growth inhibition in permissive medium (OD615), pilot counter-assay for S. cerevisiae lifespan shortening project, permissive growth control (AID 705;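 active = growth inhibition above 25% in both replicates, a cutoff set 3 SD above the mean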); details: OD615, 24 h, at 10 µM, hits give high values
In short: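 System: engineered DeaD yeast; Medium: permissive raffinose/galactose medium; Compound dosing: 10 µM single dose, 0.25% DMSO; Incubation: 4 h cell pre-growth, 24 h exposure at 30 °C; Technique: OD at 615 nm; Evaluation: growth inhibition from lowered OD615 after 24 h.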

[2] = S. cerevisiae growth inhibition in restrictive medium, OD615, pilot screen, restrictive growth control, yeast lifespan reduction project (AID 706;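 active = growth inhibition above a set limit, 3 SD over mean compound inhibition, in both replicates, cut at about 43% in these data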;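 also: modified DeaD lifespan yeast strain shifted to restrictive glucose medium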); details: OD615, 48 h, at 10 µM, hits give high values
In short: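 Material: modified S. cerevisiae; buffer or medium: CSMM-D glucose medium; doses: one concentration, 10 µM final, 0.25% DMSO; incubation: 48 h compound exposure at 30 °C; detection: optical density at 615 nm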

[3] = doxorubicin toxicity protection in MRP-1 cells – H69AR cells, CellTiter-Glo, duplicate, MRP-1 activator project, pilot screen (AID 807;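 active = viability increase at or above a cutoff of the median across tested compounds plus 3 SD, cut at about 8.5% in these data, passing the limit was not always enough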;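 also: compound pretreatment 18-22 h then 72 h combined with doxorubicin; 0% = doxorubicin alone and 100% = vehicle without doxorubicin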); details: H69AR viability with doxorubicin, CellTiter-Glo luminescence; at 10 µM; hits give high values
[4] = viability of HCT116 without oncogenic beta-catenin – human colon tumor cells, pilot screen (AID 823;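 active = cell viability at or below a set limit in both duplicate runs, the limit being the all-compound median minus 4 SD, cut at about 23% in these data, passing the limit was not always enough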;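 also: 0% = wells killed by 20 µM Hyamine and 100% = untreated DMSO cell wells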); details: HCT116 beta-catenin knockout viability, CellTiter-Glo, 60 h; at 10 µM; hits give low values
[5] = viability of PTEN-null HCT116 cells – cell-based, HCT116 clonal line, CellTiter-Glo, pilot screen (AID 824;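 active = viability at or below 27.92% in each of two runs, the all-compound median minus 4 SD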;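 also: 0% = 20 µM Hyamine control and 100% = vehicle cell control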); details: HCT116 PTEN-deleted viability, 60 h, at 10 µM, hits give low values
[6] = RAM pathway blockade in budding yeast – dse1pr::URA3 reporter, 5-FOA selection, pilot screen (AID 869);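 also: 0% = DMSO wells with no growth and 100% = 10 µM 1-NA-PP1 with full growth; RAM network block rescues cells from 5-FOA so hits raise OD615 growth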; details: S. cerevisiae dse1pr::URA3 5-FOA growth, OD615, 2 d; at 10 µM; hits give high values; strain carries analog-sensitive mutant Cbk1 kinase
[7] = RAM signaling pathway blockade in yeast – S. cerevisiae, Pdr1DBD-CYC8 efflux-inhibited sensitized strain, primary screen (AID 1298;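 active = RAM network inhibition above 8.4% in each of two replicates, 3 SD over the compound average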;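 also: 0% = DMSO untreated cells without growth and 100% = 10 µM 1-NA-PP1 full growth; higher means more yeast growth rescued from 5-FOA killing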); details: S. cerevisiae cbk1-as DSE1-URA3 strain, 5-FOA growth OD615, 2 d; at 50 µM; hits give high values

| SMILES | growth inhibition [1] | growth inhibition [2] | viability increase [3] | viability [4] | viability [5] | inhibition [6] | RAM network inhibition [7] |
| --- | --- | --- | --- | --- | --- | --- | --- |
| Cc1cc(C)cc(N(CC(=O)NC2CC3CCC2C3)S(C)(=O)=O)c1 (stereo unspecified) | -11.4% | -10.6% | -0.31% | 90.4% | 88% | -0.04% | 2.79% |
| COC(=O)C1=CN(CCCN2CCCC2=O)C=C(C(=O)OC)C1c1ccccc1C(F)(F)F | -10% | 1.3% | -6.27% | 39.6% | 35.7% | 0.125% | 1.94% |
| O=C(O)c1ccccc1SC1CC(=O)N(C2CCCCC2)C1=O (stereo unspecified) | -14.3% | -1.75% | -2.78% | 90.7% | 94.3% | 1.17% | 1.06% |
| CCOc1ccc(-c2nc(CSc3nncs3)cs2)cc1OC | 4.37% | 16.2% | -3.61% | 84.1% | 82% | 0.655% | 5.42% |
| COC(=O)c1ccc(C2c3c(n[nH]c3C)C(=O)N2c2ccc(C)cc2)cc1 (stereo unspecified) | 10.6% | -0.115% | 0.79% | 70.6% | 86.4% | 0.34% | 0.36% |
| Cc1cccc(Nc2ncnc3nc[nH]c23)c1 | 3.02% | 32.5% | -1.96% | 101% | 97.6% | 2.31% | 3.11% |
| COc1cccc(-c2nc(C(N)=O)c3[nH]c(=O)n(-c4ccccc4)c3n2)c1OC | -8.87% | -8.02% | -4.58% | 99.4% | 95.9% | 3.04% | -0.2% |
| O=C(Cn1cc2c(n1)CCCC2)NCC1CCCO1 (stereo unspecified) | -2.07% | 3.85% | 0.41% | 103% | 95.9% | 1.89% | 4.01% |
| Nc1nc(-c2ccc3c(c2)CCCC3)cs1 | 2.05% | 29.1% | -0.58% | 86.2% | 88.2% | 0.275% | 2.64% |
| O=C(NCCN1CCOCC1)c1ccc(CS(=O)(=O)c2ccc(Br)cc2)o1 | 0.315% | -7.27% | -1.79% | 99.5% | 97.6% | 1.31% | 3.72% |
| C=CCc1c(C)nc(SC)nc1Nc1ccc(C(C)=O)cc1 | -6.88% | -6.6% | -3.83% | 83.8% | 87.1% | 1.53% | 6.87% |
| Cc1sc2nc3ccc(N4CCCC4)nn3c(=O)c2c1C | -0.905% | 18.9% | -2.12% | 70.1% | 75% | 0.845% | 2.93% |
| Cn1c(NC(=O)c2ccc(F)c(F)c2)cc(=O)n(C)c1=O | -2.93% | -3.23% | -1.64% | 95.7% | 93.4% | 0.925% | 0.81% |
| O=C(Oc1ccccc1)N1CCN(c2ccc(F)cc2)CC1 | -11.1% | -5.32% | 1.92% | 95.8% | 85.5% | 0.665% | 5.1% |
| CN(CC(=O)N1CCc2ccccc21)S(=O)(=O)c1cccc2cccnc12 | -0.355% | -2.55% | -3.47% | 93.9% | 90.8% | 1.47% | 8.8% |
| COc1ccc(NC(=O)C2CCN(S(=O)(=O)c3ccc(C)cc3)CC2)cc1OC | 4.97% | 1.39% | -3.08% | 97.1% | 101% | 2.25% | 4.75% |
| Cc1noc(NS(=O)(=O)c2ccc(NC(=O)CSc3nc4c(cc3C#N)CCC4)cc2)c1C | 4.79% | 48% (active) | 1.01% | 107% | 98.3% | 0.805% | 8.22% |

| SMILES | growth inhibition [1] | growth inhibition [2] | viability increase [3] | viability [4] | viability [5] | inhibition [6] | RAM network inhibition [7] |
| --- | --- | --- | --- | --- | --- | --- | --- |
| Cn1c(=O)oc2cc(S(=O)(=O)N3CCCC3)ccc21 | 4.02% | -7.37% | -2.12% | 102% | 97.2% | 0.645% | 0.66% |
| COc1ccc(C(=O)NCCn2ccc3ccccc32)cc1OC | -9.53% | -16.1% | -3.48% | 99.7% | 81.9% | 1.91% | 2.68% |
| CN1CCN(C(=O)c2ccc3c(c2)N(Cc2ccc(Cl)cc2)C(=O)c2ccccc2S3=O)CC1 (stereo unspecified) | -0.89% | -13.2% | -4.61% | 80.3% | 83% | 0.215% | 1.3% |
| COc1ccc(C2N3CC4(C)CN2CC(C)(C3)C4=O)cc1OC (stereo unspecified) | -1.15% | 2.95% | -0.5% | 102% | 103% | 1.67% | 0.11% |
| CCN(CC)C(=O)Nc1cnc2ccccc2c1 | -17.2% | -8.12% | -2.72% | 93.5% | 96.4% | 0.115% | 5.38% |
| Cn1c(=O)c2c(SC3CCCC3)nc(C3CC3)nc2n(C)c1=O | 3.3% | -9.07% | 1.43% | 91% | 86.3% | 2.54% | 2.78% |
| O=C(c1ccc2c(c1)C(=O)N(Cc1ccco1)C2O)N1CCOCC1 (stereo unspecified) | 1% | -5.05% | -2.58% | 109% | 98.3% | 2.12% | 1.94% |
| CC(=O)CC(=O)Nc1cccc2c1CCCC2 | -1.4% | -1.66% | -1.76% | 92.6% | 91.5% | -0.665% | 1.72% |
| O=C(NC1CCCCC1)C(c1ccccc1)N1CCCC1 (stereo unspecified) | 1.67% | -3.42% | -1.59% | 96.6% | 97.7% | 1.43% | 5.5% |
| O=S(=O)(NCC(c1cccnc1)N1CCN(c2ccc(F)cc2)CC1)c1ccc(F)cc1 (stereo unspecified) | -0.55% | -0.65% | -2.52% | 87.4% | 84.5% | 4.02% | 4.9% |
| CCn1c(C(=O)N2CCc3ccccc3C2)cc2sccc21 | -11.6% | -2.25% | -0.05% | 84.1% | 74.5% | 0.465% | 4.84% |
| NC(=O)c1nc(C2CCCCC2)nc2c1[nH]c(=O)n2-c1ccc(F)cc1 | -13.1% | -17.8% | -3.71% | 87.4% | 86% | 1.69% | 5.24% |
| COc1ccc(N2C(=O)C3CCCN3C2c2ccccc2OC)cc1 (stereo unspecified) | 2.4% | -3.83% | -3.2% | 103% | 97.4% | 0.02% | 0.12% |
| CC(C)(C)NCCCCOc1ccc(F)cc1 | 0.455% | -1.1% | 0.34% | 99.3% | 101% | 1.71% | 1.66% |
| Cc1cccc(C2Nc3ccccc3C(=O)N2CCc2ccccc2)n1 (stereo unspecified) | -10.1% | -2.82% | -2.91% | 78.3% | 73.5% | 2.09% | 7.42% |
| COc1ccc(-n2c3c(cc(C(=O)Nc4ccc5c(c4)C(=O)NC5=O)c2=O)C(=O)CCC3)cc1 | -7.19% | -10.4% | 0.08% | 102% | 102% | 1.77% | 3.06% |
